Activity calls are given as the source filed them. No cut-off for these calls is given here.
Columns and labels:
NCI-H1975 [1] = assay: Cytotoxicity against human NCI-H1975 cells at 20 to 40 uM by MTT assay; format: functional, cell-based
MDA-MB-231 [2] = assay: Cytotoxicity against human MDA-MB-231 cells at 20 to 40 uM by MTT assay; format: functional, cell-based
[3] = target: T1, Tyrosine-protein phosphatase non-receptor type 11 (Homo sapiens) (UniProt Q06124); assay: Inhibition of SHP2 in human NCI-H1975 cells assessed as reduction of EGF-induced ERK1/2 activation at 40 uM after 60 mins relative to control; format: cell-based
T1 sequence (whole entry): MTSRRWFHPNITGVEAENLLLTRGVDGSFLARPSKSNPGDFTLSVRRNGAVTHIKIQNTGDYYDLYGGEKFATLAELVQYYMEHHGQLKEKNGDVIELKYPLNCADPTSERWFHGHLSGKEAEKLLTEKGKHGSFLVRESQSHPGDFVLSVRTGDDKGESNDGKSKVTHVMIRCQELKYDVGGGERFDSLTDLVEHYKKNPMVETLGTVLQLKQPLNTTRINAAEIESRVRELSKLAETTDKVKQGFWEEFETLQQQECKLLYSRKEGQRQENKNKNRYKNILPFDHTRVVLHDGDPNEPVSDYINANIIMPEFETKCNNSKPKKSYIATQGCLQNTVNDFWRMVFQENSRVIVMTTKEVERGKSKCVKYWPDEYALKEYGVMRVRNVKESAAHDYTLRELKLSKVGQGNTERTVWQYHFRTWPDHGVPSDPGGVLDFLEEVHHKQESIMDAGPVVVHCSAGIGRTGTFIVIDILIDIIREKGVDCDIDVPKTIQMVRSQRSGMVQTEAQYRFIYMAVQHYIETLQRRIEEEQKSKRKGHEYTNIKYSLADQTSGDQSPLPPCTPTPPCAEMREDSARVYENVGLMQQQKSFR
Summary of the method: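 H1975 cells were stimulated with EGF and ERK1/2 and paxillin phosphorylation was assessed by immunoblot. Band intensities were quantified, and pERK1/2/total ERK1/2 or pPaxillin(Y118)/total paxillin ratios were normalized to the reference. Blots are representative of at least two independent experiments, with quantified values given as mean ± SD.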

[4] = target: T1, Tyrosine-protein phosphatase non-receptor type 11 (Homo sapiens); assay: Inhibition of SHP2 in human NCI-H1975 cells assessed as increase in EGF-induced paxillin phosphorylation at Y118 at 40 uM after 60 mins relative to control
[5] = target: T2, Tyrosine-protein phosphatase non-receptor type 22 (Homo sapiens, UniProt Q9Y2R2); assay: Inhibition of phosphatase activity of human LYP using pNPP as a substrate after 10 mins by spectrophotometer analysis
T2 sequence (Q9Y2R2 whole entry): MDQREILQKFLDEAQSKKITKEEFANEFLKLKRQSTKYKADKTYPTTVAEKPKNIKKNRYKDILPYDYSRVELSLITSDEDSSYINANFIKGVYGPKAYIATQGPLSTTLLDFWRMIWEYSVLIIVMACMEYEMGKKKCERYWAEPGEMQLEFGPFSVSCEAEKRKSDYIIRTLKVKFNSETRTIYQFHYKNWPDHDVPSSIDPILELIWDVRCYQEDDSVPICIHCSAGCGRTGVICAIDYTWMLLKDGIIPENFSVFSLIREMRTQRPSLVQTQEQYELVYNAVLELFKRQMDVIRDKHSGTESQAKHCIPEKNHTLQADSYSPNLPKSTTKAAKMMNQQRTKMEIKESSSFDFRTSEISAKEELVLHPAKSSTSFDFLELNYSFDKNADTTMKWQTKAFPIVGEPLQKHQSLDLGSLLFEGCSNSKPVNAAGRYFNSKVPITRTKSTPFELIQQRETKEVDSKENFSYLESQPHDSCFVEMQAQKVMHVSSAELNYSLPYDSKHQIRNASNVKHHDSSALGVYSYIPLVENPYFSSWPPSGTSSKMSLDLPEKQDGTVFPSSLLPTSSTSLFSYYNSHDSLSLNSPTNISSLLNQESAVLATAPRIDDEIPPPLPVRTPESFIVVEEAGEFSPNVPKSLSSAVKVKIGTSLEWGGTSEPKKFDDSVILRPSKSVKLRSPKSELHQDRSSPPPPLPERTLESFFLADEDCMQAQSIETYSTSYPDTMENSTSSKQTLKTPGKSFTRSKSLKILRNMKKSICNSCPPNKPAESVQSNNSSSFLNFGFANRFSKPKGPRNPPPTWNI

[6] = target: T3, Tyrosine-protein phosphatase non-receptor type 7 (Homo sapiens, UniProt P35236); assay: Inhibition of phosphatase activity of human HePTP using pNPP as a substrate after 10 mins by spectrophotometer analysis
T3 sequence (P35236 whole entry): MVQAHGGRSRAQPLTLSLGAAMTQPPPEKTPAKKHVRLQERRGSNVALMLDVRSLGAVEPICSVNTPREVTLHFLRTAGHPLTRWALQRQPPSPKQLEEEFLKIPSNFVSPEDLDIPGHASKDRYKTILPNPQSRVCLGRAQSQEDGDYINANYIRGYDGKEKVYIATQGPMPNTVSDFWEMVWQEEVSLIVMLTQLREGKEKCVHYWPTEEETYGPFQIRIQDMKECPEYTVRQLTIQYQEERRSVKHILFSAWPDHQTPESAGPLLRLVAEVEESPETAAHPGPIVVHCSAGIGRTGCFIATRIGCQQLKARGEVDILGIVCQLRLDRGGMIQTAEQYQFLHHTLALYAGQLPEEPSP

[7] = target: T4, Tyrosine-protein phosphatase non-receptor type 9 (Homo sapiens, UniProt P43378); assay: Inhibition of phosphatase activity of human Meg2 using pNPP as a substrate after 10 mins by spectrophotometer analysis
T4 sequence (P43378 whole entry): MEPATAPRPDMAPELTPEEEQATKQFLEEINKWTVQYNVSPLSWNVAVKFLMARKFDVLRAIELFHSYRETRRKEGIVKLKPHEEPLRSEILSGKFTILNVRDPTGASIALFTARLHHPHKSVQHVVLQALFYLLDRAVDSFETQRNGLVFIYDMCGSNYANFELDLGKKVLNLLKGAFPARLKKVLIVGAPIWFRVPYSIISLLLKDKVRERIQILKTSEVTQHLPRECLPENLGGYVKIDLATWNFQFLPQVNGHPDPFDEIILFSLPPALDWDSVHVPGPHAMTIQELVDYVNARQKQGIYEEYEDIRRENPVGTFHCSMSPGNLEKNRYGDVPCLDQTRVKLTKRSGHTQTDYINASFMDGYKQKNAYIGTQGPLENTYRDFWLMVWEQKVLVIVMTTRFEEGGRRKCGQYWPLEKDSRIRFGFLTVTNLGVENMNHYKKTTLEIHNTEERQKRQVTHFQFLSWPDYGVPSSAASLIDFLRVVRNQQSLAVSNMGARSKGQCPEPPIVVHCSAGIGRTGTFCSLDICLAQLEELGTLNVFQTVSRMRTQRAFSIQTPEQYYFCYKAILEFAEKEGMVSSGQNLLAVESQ

[8] = target: Receptor-type tyrosine-protein phosphatase alpha (Homo sapiens, UniProt P18433); assay: Inhibition of phosphatase activity of human PTPalpha using pNPP as a substrate after 10 mins by spectrophotometer analysis
[9] = target: Receptor-type tyrosine-protein phosphatase beta (Homo sapiens, UniProt P23467); assay: Inhibition of phosphatase activity of human PTPbeta using pNPP as a substrate after 10 mins by spectrophotometer analysis
Sequence of Receptor-type tyrosine-protein phosphatase beta (P23467 whole entry): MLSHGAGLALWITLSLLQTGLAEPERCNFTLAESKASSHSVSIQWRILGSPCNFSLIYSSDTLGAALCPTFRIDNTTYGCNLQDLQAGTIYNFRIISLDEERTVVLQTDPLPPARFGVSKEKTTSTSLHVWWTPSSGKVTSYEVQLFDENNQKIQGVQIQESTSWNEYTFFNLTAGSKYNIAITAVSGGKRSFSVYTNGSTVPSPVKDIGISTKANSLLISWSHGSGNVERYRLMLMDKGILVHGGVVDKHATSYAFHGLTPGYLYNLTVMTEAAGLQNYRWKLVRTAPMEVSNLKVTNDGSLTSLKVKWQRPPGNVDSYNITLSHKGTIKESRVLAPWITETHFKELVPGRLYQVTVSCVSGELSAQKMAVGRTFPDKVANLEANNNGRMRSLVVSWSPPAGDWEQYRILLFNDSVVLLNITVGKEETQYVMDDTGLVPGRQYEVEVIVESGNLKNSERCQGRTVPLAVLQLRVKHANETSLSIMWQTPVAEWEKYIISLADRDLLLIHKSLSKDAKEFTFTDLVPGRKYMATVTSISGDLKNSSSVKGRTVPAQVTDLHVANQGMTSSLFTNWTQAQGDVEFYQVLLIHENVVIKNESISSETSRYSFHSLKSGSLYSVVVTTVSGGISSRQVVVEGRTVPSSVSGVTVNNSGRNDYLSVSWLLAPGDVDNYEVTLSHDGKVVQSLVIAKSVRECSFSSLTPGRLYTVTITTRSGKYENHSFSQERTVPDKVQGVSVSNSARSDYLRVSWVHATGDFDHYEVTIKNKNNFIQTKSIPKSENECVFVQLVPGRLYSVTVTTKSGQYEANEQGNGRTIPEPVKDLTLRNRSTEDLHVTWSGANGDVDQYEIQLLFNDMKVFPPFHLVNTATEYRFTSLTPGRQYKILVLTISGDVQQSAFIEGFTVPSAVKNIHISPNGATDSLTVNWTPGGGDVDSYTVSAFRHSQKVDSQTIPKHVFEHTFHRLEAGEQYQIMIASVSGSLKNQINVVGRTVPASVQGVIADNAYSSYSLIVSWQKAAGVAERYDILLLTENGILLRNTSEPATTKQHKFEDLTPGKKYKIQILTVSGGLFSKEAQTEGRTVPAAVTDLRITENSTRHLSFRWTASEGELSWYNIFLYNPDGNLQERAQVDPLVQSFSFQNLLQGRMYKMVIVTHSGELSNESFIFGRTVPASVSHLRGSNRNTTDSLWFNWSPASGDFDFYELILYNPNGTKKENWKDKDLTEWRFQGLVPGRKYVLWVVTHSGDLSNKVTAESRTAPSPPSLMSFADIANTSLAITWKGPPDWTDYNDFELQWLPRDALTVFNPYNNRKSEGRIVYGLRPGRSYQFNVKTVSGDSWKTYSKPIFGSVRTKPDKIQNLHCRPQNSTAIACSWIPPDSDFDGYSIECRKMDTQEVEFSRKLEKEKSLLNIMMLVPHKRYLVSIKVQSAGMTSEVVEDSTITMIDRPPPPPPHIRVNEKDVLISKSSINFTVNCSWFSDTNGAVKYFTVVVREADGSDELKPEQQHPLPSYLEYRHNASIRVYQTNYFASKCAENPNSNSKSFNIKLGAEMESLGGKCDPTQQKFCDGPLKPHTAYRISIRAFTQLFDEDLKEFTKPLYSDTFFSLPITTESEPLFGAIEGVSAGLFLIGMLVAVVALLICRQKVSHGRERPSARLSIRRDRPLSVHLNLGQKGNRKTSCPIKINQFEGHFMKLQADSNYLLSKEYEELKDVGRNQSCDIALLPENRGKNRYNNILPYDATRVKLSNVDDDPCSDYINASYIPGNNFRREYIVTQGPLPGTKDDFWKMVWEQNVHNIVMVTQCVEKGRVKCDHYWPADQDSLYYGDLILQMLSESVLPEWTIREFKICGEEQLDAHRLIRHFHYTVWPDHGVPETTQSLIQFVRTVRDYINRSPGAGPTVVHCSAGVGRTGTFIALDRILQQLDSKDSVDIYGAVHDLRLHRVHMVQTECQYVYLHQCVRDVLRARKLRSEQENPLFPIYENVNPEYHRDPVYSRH

[10] = target: Receptor-type tyrosine-protein phosphatase epsilon (Homo sapiens, UniProt P23469); assay: Inhibition of phosphatase activity of human PTPepsilon using pNPP as a substrate after 10 mins by spectrophotometer analysis
[11] = target: Receptor-type tyrosine-protein phosphatase gamma (Homo sapiens, UniProt P23470); assay: Inhibition of phosphatase activity of human PTPgamma using pNPP as a substrate after 10 mins by spectrophotometer analysis
Sequence of Receptor-type tyrosine-protein phosphatase gamma (P23470 whole entry): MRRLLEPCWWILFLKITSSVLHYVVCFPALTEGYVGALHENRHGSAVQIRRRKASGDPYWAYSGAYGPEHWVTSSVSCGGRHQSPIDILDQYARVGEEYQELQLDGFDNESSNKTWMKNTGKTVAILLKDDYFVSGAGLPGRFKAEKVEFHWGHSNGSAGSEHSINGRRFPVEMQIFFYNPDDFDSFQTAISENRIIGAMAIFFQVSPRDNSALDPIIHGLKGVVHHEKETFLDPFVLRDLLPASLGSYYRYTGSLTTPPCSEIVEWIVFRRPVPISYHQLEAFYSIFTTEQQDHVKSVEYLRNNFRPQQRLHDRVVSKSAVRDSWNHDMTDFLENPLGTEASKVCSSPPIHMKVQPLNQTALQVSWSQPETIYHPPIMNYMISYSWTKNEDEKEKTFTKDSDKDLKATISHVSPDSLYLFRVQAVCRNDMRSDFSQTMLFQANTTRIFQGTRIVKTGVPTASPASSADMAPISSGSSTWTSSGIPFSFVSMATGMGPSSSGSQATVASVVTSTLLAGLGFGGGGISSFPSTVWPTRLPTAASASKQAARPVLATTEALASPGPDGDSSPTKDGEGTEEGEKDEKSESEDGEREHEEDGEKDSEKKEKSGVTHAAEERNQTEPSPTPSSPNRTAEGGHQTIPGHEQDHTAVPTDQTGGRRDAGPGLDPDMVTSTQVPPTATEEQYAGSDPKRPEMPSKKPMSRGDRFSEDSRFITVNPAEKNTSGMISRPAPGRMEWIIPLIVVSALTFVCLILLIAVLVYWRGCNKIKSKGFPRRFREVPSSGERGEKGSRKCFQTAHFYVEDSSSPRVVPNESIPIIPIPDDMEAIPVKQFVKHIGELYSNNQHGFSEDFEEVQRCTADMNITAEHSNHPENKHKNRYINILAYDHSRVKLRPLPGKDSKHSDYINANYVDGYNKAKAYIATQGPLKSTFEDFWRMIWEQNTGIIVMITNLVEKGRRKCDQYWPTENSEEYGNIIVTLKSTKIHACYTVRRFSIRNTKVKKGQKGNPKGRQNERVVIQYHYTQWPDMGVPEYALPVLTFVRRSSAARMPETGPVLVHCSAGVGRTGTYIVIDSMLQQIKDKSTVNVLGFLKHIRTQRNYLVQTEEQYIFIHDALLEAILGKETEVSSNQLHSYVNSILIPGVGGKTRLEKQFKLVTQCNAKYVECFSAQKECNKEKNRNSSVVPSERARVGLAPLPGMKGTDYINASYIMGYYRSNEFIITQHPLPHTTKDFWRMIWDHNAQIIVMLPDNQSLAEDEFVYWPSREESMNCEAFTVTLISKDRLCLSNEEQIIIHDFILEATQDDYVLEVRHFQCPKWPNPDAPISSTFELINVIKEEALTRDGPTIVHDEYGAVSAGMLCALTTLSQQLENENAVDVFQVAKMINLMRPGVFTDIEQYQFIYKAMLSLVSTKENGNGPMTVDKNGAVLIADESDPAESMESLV

[12] = target: Receptor-type tyrosine-protein phosphatase mu (Homo sapiens, UniProt P28827); assay: Inhibition of phosphatase activity of human PTPmu using pNPP as a substrate after 10 mins by spectrophotometer analysis
Sequence of Receptor-type tyrosine-protein phosphatase mu (P28827 whole entry): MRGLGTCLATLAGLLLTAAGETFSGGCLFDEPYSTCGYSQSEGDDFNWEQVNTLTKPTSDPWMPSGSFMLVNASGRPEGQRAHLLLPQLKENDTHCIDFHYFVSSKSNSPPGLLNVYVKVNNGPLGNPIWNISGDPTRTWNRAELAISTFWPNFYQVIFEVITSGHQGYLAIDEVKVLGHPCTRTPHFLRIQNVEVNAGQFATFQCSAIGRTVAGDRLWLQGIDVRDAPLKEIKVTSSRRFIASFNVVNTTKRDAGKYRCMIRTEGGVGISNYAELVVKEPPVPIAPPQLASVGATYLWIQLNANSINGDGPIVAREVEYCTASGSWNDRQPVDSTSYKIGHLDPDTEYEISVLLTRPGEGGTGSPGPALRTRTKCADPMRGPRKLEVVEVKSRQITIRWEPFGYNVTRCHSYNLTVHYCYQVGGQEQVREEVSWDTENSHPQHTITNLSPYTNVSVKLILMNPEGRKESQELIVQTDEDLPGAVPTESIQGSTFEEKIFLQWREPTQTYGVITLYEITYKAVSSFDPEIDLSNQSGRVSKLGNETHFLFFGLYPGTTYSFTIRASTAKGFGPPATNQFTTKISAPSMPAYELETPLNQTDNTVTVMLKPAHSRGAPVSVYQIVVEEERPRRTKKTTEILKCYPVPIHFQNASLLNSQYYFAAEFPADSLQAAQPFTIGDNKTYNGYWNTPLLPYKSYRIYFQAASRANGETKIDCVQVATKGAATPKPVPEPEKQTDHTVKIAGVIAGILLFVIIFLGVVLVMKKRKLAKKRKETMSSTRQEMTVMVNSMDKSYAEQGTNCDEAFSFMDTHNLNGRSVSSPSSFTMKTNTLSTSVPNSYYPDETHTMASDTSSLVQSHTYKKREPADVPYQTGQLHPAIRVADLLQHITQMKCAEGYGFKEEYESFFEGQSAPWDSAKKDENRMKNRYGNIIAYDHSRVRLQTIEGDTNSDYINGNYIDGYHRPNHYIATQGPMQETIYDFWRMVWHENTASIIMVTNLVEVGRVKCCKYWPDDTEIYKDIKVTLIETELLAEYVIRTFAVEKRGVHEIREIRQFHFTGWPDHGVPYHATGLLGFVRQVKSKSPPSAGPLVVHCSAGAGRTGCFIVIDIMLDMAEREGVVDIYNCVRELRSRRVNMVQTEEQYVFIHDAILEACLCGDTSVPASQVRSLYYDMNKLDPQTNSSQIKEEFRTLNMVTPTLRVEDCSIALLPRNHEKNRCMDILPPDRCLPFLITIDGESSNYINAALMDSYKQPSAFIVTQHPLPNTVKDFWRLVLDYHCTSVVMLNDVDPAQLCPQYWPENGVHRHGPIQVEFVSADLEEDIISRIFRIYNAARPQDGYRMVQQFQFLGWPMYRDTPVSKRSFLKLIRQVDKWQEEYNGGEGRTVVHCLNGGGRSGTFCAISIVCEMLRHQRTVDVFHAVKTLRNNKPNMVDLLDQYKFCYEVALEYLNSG

[13] = target: Receptor-type tyrosine-protein phosphatase F (Homo sapiens, UniProt P10586); assay: Inhibition of phosphatase activity of human LAR using pNPP as a substrate after 10 mins by spectrophotometer analysis
[14] = target: Dual specificity protein phosphatase 3 (Homo sapiens, UniProt P51452); assay: Inhibition of phosphatase activity of human VHR using pNPP as a substrate after 10 mins by spectrophotometer analysis
Sequence of Dual specificity protein phosphatase 3 (P51452 whole entry): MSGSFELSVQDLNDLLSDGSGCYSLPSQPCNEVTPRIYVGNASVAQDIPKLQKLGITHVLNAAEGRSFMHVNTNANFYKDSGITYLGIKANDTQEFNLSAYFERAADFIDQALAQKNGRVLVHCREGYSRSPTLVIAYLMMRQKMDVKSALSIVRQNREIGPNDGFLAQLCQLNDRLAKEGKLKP

[15] = target: T5, Dual specificity protein phosphatase CDC14A (Homo sapiens, UniProt Q9UNH5); assay: Inhibition of phosphatase activity of human CDC14A using pNPP as a substrate after 10 mins by spectrophotometer analysis
T5 sequence (Q9UNH5 whole entry): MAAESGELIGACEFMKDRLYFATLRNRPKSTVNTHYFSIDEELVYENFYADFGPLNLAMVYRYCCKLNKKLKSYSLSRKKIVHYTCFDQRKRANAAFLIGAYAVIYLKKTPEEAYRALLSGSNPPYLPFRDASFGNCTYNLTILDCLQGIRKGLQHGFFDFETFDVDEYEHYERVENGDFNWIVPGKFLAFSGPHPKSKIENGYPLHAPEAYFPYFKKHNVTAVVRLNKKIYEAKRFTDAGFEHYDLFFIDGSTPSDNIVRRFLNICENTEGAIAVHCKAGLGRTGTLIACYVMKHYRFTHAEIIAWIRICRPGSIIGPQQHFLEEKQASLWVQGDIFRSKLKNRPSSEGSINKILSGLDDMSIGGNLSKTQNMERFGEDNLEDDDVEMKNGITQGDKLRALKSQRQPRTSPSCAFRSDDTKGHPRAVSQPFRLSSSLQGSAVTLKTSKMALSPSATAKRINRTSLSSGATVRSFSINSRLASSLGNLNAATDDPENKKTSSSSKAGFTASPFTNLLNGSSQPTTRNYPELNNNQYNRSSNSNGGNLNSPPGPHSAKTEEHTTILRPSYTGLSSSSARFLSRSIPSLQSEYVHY

[16] = target: T6, Low molecular weight phosphotyrosine protein phosphatase (Homo sapiens, UniProt P24666); assay: Inhibition of phosphatase activity of human LMWPTP using pNPP as a substrate after 10 mins by spectrophotometer analysis
T6 sequence (P24666 whole entry): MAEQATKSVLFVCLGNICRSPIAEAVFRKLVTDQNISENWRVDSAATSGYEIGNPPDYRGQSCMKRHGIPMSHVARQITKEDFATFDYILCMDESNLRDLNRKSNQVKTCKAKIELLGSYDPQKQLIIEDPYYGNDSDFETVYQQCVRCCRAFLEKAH

[17] = target: T7, Serine/threonine-protein phosphatase 5 (Homo sapiens, UniProt P53041); assay: Inhibition of phosphatase activity of human PP5 using pNPP as a substrate after 10 mins by spectrophotometer analysis
T7 sequence (P53041 whole entry): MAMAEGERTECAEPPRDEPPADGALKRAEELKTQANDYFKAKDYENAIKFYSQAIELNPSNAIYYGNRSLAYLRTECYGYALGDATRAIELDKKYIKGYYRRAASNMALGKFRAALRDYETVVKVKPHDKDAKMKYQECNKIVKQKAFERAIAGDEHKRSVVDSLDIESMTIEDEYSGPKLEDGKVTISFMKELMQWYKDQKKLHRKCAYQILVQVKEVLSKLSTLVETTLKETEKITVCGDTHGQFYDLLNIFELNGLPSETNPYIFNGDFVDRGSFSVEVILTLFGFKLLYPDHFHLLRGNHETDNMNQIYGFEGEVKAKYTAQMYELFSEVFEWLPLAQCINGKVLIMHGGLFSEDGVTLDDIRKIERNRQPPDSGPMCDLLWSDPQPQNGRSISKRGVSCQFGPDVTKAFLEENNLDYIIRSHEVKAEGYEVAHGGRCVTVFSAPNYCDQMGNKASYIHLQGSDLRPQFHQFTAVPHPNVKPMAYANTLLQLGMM

NCI-H1975 [18] = assay: Cytotoxicity against human NCI-H1975 cells by MTT assay; format: functional, cell-based
MDA-MB-231 [19] = assay: Cytotoxicity against human MDA-MB-231 cells by MTT assay; format: functional, cell-based
[20] = target: T1, Tyrosine-protein phosphatase non-receptor type 11 (Homo sapiens); assay: Inhibition of phosphatase activity of SHP2 (unknown origin) using pNPP as a substrate at 50 uM after 10 mins by spectrophotometer analysis

O=C(Nc1ccccc1)C(=O)Nc1ccc(NC(=O)C(c2ccccc2)S(=O)(=O)O)cc1 (stereo unspecified)
Activity (NCI-H1975 [1]): inactive
Activity (MDA-MB-231 [2]): inactive
fold change (FC) [3]: 1
fold change (FC) [4]: 1.1

O=C(Nc1ccc(NC(=O)C(c2ccccc2)S(=O)(=O)O)cc1)C(=O)Nc1ccc(-c2ccccc2)cc1 (stereo unspecified)
IC50 [5]: > 50 µM
IC50 [6]: > 50 µM
IC50 [7]: > 50 µM
IC50 [8]: > 50 µM
IC50 [9]: > 50 µM
IC50 [10]: > 50 µM
IC50 [11]: > 50 µM
IC50 [12]: > 50 µM
IC50 [13]: > 50 µM
IC50 [14]: > 50 µM
IC50 [15]: > 50 µM
IC50 [16]: > 50 µM
IC50 [17]: > 50 µM
Activity (NCI-H1975 [18]): Dose-dependent effect
Activity (MDA-MB-231 [19]): Dose-dependent effect

O=C(O)C(=O)NCc1ccc(NC(=O)C(c2ccccc2)S(=O)(=O)O)cc1 (stereo unspecified)
inhibition [20]: inactive

O=C(O)C(=O)Nc1cccc(NC(=O)C(c2ccccc2)S(=O)(=O)O)c1 (stereo unspecified)
inhibition [20]: inactive

From ChEMBL document CHEMBL3608232, “Exploring the Existing Drug Space for Novel pTyr Mimetic and SHP2 Inhibitors” (ACS Med Chem Lett, 2015)
